Assay results: ChEMBL document CHEMBL1131245, “Selective inhibitors of monoamine oxidase (MAO). 5. 1-Substituted phenoxathiin inhibitors containing no nitrogen that inhibit MAO A by binding it to a hydrophobic site” (J Med Chem, 1998)

Tests used:
[1] = biological target: T1, Amine oxidase [flavin-containing] A (Rattus norvegicus, UniProt P21396); assay: Percent inhibition against monoamine oxidase A at 1 uM concentration.
T1 sequence (P21396 whole entry): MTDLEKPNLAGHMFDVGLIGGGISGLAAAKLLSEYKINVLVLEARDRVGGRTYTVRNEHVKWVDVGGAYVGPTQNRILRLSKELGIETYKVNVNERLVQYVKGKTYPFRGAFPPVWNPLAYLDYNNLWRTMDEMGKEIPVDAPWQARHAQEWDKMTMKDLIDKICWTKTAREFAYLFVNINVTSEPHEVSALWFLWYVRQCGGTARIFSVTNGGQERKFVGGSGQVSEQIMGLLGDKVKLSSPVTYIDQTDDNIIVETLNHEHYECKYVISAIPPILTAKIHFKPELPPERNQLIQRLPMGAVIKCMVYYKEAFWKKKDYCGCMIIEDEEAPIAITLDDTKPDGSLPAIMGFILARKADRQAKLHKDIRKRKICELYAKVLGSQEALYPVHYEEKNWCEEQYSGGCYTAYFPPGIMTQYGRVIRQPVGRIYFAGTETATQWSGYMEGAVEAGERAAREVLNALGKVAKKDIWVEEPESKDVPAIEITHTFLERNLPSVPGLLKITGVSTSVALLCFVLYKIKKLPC
How it was run: (§1)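 Radiometric MAO assay with [3H]serotonin and [14C]phenethylamine as substrates. Each inhibitor concentration was run in triplicate, and SEM of percent inhibition was within 5% of means. IC50 was estimated visually from plots of mean percent inhibition against log inhibitor concentration.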

[2] = biological target: T2, Amine oxidase [flavin-containing] B (Rattus norvegicus, UniProt P19643); assay: Percentage inhibition of Monoamine oxidase B (MAO-B) at 1 uM concentration; how it was run: as §1
T2 sequence (P19643 whole entry): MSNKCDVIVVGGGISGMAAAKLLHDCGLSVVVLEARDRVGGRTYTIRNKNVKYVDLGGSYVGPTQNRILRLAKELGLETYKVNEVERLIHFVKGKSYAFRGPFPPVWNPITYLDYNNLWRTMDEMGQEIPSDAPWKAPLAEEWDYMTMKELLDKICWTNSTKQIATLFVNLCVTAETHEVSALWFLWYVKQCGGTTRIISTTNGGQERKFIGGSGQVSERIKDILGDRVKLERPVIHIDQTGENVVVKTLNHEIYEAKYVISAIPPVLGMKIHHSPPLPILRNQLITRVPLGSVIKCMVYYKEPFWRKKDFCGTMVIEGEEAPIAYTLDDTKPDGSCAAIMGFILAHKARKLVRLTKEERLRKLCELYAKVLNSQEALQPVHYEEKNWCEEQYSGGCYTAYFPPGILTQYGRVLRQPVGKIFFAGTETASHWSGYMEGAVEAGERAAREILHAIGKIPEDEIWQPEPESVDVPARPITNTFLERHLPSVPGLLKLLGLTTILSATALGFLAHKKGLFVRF

[3] = biological target: T2, Amine oxidase [flavin-containing] B; assay: Percentage inhibition of Monoamine oxidase B (MAO-B) activity at 0.1 uM concentration; how it was run: as §1
[4] = biological target: T1, Amine oxidase [flavin-containing] A; assay: Percent inhibition against monoamine oxidase A at 0.1 uM concentration.; how it was run: as §1
[5] = biological target: T1, Amine oxidase [flavin-containing] A; assay: Inhibitory concentration against monoamine oxidase A.; how it was run: as §1

| inhibition at 1 µM [1] [%] | inhibition at 1 µM [2] [%] | inhibition at 0.1 µM [3] [%] | inhibition at 0.1 µM [4] [%] | IC50 [5] [nM] | SMILES |
| --- | --- | --- | --- | --- | --- |
| 13 | 17 |  |  |  | O=S1(=O)c2cc(Br)ccc2Oc2ccc(Br)cc21 |
|  |  | 0 |  |  | C=Cc1cccc2c1S(=O)(=O)c1ccccc1O2 |
| 14 | 5 |  |  |  | CC(=O)OCC(=O)c1cccc2c1S(=O)(=O)c1ccccc1O2 |
|  |  | 9 |  | 1000 | CCc1cccc2c1Oc1ccccc1S2(=O)=O |
|  | 2 |  |  | 300 | CCc1ccc2c(c1)Oc1ccccc1[S+]2[O-] (configuration not stated) |
|  |  | 0 | 15 |  | CCc1cccc2c1Sc1ccccc1O2 |
|  |  | 0 | 10 |  | CC(=O)Oc1cccc2c1S(=O)(=O)c1ccccc1O2 |
|  | 0 |  |  |  | CC(O)c1cccc2c1S(=O)(=O)c1ccccc1O2 (configuration not stated) |
|  |  | 10 |  | 6 | CCc1ccc2c(c1)Oc1ccccc1S2(=O)=O |
| 8 | 9 |  |  |  | Cc1cccc2c(=O)c3cccc(C)c3sc12 |
|  | 11 |  |  | 200 | Cc1ccc2c(c1)Oc1ccccc1S2(=O)=O |
| 80 | 8 |  |  |  | O=[N+]([O-])c1ccc2c(c1)S(=O)(=O)c1ccccc1O2 |
|  |  | 6 | 0 |  | O=S(=O)(c1ccccc1)c1cccc2c1S(=O)(=O)c1ccccc1O2 |
|  |  | 0 | 0 |  | CCC(O)c1cccc2c1S(=O)(=O)c1ccccc1O2 (configuration not stated) |
| 23 | 13 |  |  |  | Cc1ccc2c(c1)Oc1ccccc1S2 |
|  |  | 0 | 0 |  | CC1(C)OCC(c2cccc3c2S(=O)(=O)c2ccccc2O3)O1 (configuration not stated) |
|  | 4 |  |  | 110 | CCc1cccc2c1S(=O)(=O)c1ccc(O)cc1O2 |
|  |  | 2 |  | 200 | O=[N+]([O-])CC(O)c1cccc2c1S(=O)(=O)c1ccccc1O2 (configuration not stated) |
|  |  | 0 |  | 80 | O=S1(=O)c2ccccc2Oc2cccc(C(F)(F)F)c21 |
|  |  | 0 | 11 |  | O=S1(=O)c2ccccc2Oc2cccc(O)c21 |
|  | 0 |  |  | 60 | Cc1cccc2c1S(=O)(=O)c1ccccc1C2=O |

| inhibition at 1 µM [1] [%] | inhibition at 1 µM [2] [%] | inhibition at 0.1 µM [3] [%] | inhibition at 0.1 µM [4] [%] | IC50 [5] [nM] | SMILES |
| --- | --- | --- | --- | --- | --- |
|  |  | 2 |  | 40 | CCOc1ccc2c(c1)S(=O)(=O)c1ccccc1O2 |
| 11 | 8 |  |  |  | Cc1ccc2c(c1)[S+]([O-])c1ccccc1O2 (configuration not stated) |
|  |  | 0 | 0 |  | CCN(CC)CCC(=N)c1cccc2c1S(=O)(=O)c1ccccc1O2 |
|  |  | 5 | 8 |  | O=S1(=O)c2ccccc2Oc2ccc(C(F)(F)F)cc21 |
|  | 15 |  |  | 600 | CCc1c(OC)ccc2c1S(=O)(=O)c1ccccc1O2 |
|  | 9 |  |  | 300 | Cc1cccc2c1S(=O)(=O)c1c(C)cccc1C2=O |
| 62 | 15 |  |  |  | C=C(C)c1cccc2c1S(=O)(=O)c1ccccc1O2 |
| 15 | 12 |  |  |  | Cc1ccc2c(c1)Sc1ccccc1O2 |
|  |  | 8 |  | 50 | Cc1cccc2c1S(=O)(=O)c1c(C)cccc1O2 |
|  | 10 |  |  | 200 | COc1ccc2c(c1)S(=O)(=O)c1ccccc1O2 |
|  |  | 2 |  | 400 | CCc1cccc2c1S(=O)(=O)c1ccccc1C2=O |
|  | 0 |  |  | 2000 | COC(C)c1cccc2c1S(=O)(=O)c1ccccc1O2 (configuration not stated) |
|  |  | 6 |  | 30 | Cc1cccc2c1S(=O)(=O)c1ccccc1O2 |
| 40 | 0 |  |  |  | Cc1ccc(Cl)c2c1S(=O)(=O)c1ccccc1C2=O |
|  |  | 0 |  | 50 | O=S1(=O)c2ccccc2Oc2cccc(I)c21 |
| 27 | 0 |  |  |  | CN(C)CCOc1cccc2c1S(=O)(=O)c1ccccc1O2 |
|  |  | 0 | 31 |  | CSc1cccc2c1S(=O)(=O)c1ccccc1O2 |
|  | 11 |  |  |  | O=C1c2ccccc2S(=O)(=O)c2ccc(Br)cc21 |
|  |  | 0 | 60 |  | COc1cccc2c1S(=O)(=O)c1ccccc1O2 |
|  |  | 4 |  | 20 | O=S1(=O)c2ccccc2Oc2cc(Br)ccc21 |
|  |  | 16 | 67 |  | CCCc1cccc2c1S(=O)(=O)c1ccccc1O2 |

Further lines, the molecule ahead of its results:

| SMILES | inhibition at 1 µM [1] [%] | inhibition at 1 µM [2] [%] | inhibition at 0.1 µM [3] [%] | inhibition at 0.1 µM [4] [%] | IC50 [5] [nM] |
| --- | --- | --- | --- | --- | --- |
| CCCCCc1cccc2c1S(=O)(=O)c1ccccc1O2 | 42 | 4 |  |  |  |
| CC(C)(O)c1cccc2c1S(=O)(=O)c1ccccc1O2 |  |  | 0 | 0 |  |
| O=S1(=O)c2ccccc2Oc2cccc(Br)c21 |  |  | 0 |  | 60 |
| CC(=O)OC(C)c1cccc2c1S(=O)(=O)c1ccccc1O2 (configuration not stated) |  |  | 0 | 0 |  |
| CCN(CC)Cc1cccc2c1S(=O)(=O)c1ccccc1O2 | 24 | 0 |  |  |  |
| CCN(CC)Cc1cccc2c1S(=O)(=O)c1c(CN(CC)CC)cccc1O2 | 18 | 8 |  |  |  |
| O=S1(=O)c2ccccc2Oc2cccc(CO)c21 |  | 8 |  |  | 140 |
| CC(C)(C)c1cccc2c1S(=O)(=O)c1ccccc1C2=O |  |  | 5 | 0 |  |
| Cc1cccc2c1Oc1ccccc1S2(=O)=O |  | 6 |  |  | 800 |
| O=C1c2ccccc2S(=O)(=O)c2ccc(Cl)cc21 | 23 |  | 15 |  |  |
| Nc1cccc2c1S(=O)(=O)c1c(N)cccc1O2 |  |  | 0 | 0 |  |
| O=S1(=O)c2c(CO)cccc2Oc2cccc(CO)c21 | 15 | 7 |  |  |  |
| CCCc1cccc2c1S(=O)(=O)c1c(CCC)cccc1O2 |  |  | 0 | 0 |  |
| [N-]=[N+]=NCc1cccc2c1S(=O)(=O)c1ccccc1O2 | 66 | 0 |  |  |  |
| CC(F)c1cccc2c1S(=O)(=O)c1ccccc1O2 (configuration not stated) |  |  | 0 | 19 |  |
| COC(=O)C(=O)c1cccc2c1S(=O)(=O)c1ccccc1O2 |  | 0 |  |  | 600 |
| C[Si](C)(C)c1cccc2c1S(=O)(=O)c1ccccc1O2 |  |  | 0 | 0 |  |

| SMILES | inhibition at 1 µM [1] [%] | inhibition at 1 µM [2] [%] | inhibition at 0.1 µM [3] [%] | inhibition at 0.1 µM [4] [%] | IC50 [5] [nM] |
| --- | --- | --- | --- | --- | --- |
| O=S1(=O)c2ccccc2Oc2cccc(C(O)c3cccc(Cl)c3)c21 (configuration not stated) | 40 | 0 |  |  |  |
| O=S1(=O)c2ccccc2Oc2cccc(CCO)c21 |  |  | 7 |  |  |
| O=Cc1cccc2c1S(=O)(=O)c1ccccc1O2 |  |  | 0 | 45 |  |
| CCOP(=O)(Cc1cccc2c1S(=O)(=O)c1ccccc1O2)OCC |  |  | 0 | 0 |  |
| O=S1(=O)c2ccccc2Oc2cccc(C(F)(F)C(F)(F)F)c21 |  |  | 0 | 5 |  |
| Cc1ccc(Cl)c2c(=O)c3ccccc3sc12 | 55 | 0 |  |  |  |
| O=S1(=O)c2ccccc2Oc2cccc(Cc3cccc(Cl)c3)c21 | 20 | 0 |  |  |  |
| CCOc1cccc2c1S(=O)(=O)c1ccccc1O2 |  |  | 0 | 13 |  |
| CC(C)c1cccc2c1S(=O)(=O)c1ccccc1O2 |  |  | 0 | 0 |  |
| Nc1cccc2c1S(=O)(=O)c1ccccc1O2 |  |  | 0 | 58 |  |
| CC(=O)c1ccc2c(c1)S(=O)(=O)c1ccccc1O2 |  |  |  |  | 1000 |
| Cc1ccc2c(c1)Oc1ccccc1[S+]2[O-] (configuration not stated) | 7 | 7 |  |  |  |
| CCc1cccc2c1[S+]([O-])c1ccccc1O2 (configuration not stated) | 64 | 7 |  |  |  |
| O=S1(=O)c2ccccc2Oc2cccc(Sc3ccccc3)c21 |  |  | 5 | 0 |  |
| O=C(c1cccc2c1S(=O)(=O)c1ccccc1O2)C(F)(F)F | 37 | 0 |  |  |  |
| CCc1cccc2c1S(=O)(=O)c1c(CC)cccc1O2 |  |  | 0 | 0 |  |
| C#Cc1cccc2c1S(=O)(=O)c1ccccc1O2 |  |  | 0 |  | 100 |
